Assay results as given in publication PMC8693849 (RSC Advances, 2021).
Converted amounts (≈) assume the structure as drawn.

Legend:
[1] = test system: MRSA1 (methicillin resistant S. aureus); assay: Zone of inhibition against MDR clinical isolate; assay type: cell-based; conditions: for zone of inhibition at 15 µg/mL: Staphylococcus aureus, read-out: Diameter of zone inhibition; for Diameter of zone inhibition: MRSA1 clinical isolate, 15 μg mL^−1
Gram-positive bacteria = assay: Agar diffusion method; assay type: cell-based, S. aureus (ATCC 25923) and S. pyogenes (ATCC 19615); conditions: summary of Table 1
Procedure, shortened: (§1)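 Bacterial strains were tested by agar diffusion on nutrient agar (peptone 5 and meat extract 3 g L⁻¹ in distilled water, pH 7.0, 2% agar, autoclaved 121 °C for 20 min). Each test compound (1 mg) was dissolved in 1 mL DMSO and made up to 10 mL with sterile water (100 μg mL⁻¹ stock). The solution was placed in the agar, and inhibition zones were measured after 24 h incubation. Values are the mean of triplicate readings.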

[2] = test system: P. phaseolicola (GSPB 2828); assay: Agar diffusion method, zone of inhibition; assay type: cell-based, Pseudomonas phaseolicola; conditions: for zone of inhibition at 10 µg/mL / zone of inhibition at 15 µg/mL: Pseudomonas, 24 h, read-out: Diameter of zone inhibition; for Diameter of zone inhibition: P. phaseolicola (GSPB 2828), 15 μg mL^−1, 24 h, average of triplicate
Procedure, shortened: as §1

P. fluorescens (S 97) = assay: Agar diffusion method, zone of inhibition; assay type: cell-based, Pseudomonas fluorescens; conditions: for zone of inhibition at 10 µg/mL / zone of inhibition at 15 µg/mL: Pseudomonas fluorescens, 24 h, read-out: Diameter of zone inhibition; for Diameter of zone inhibition: P. fluorescens (S 97), average of triplicate
Procedure, shortened: as §1

[3] = test system: K. pneumoniae (MDR clinical isolate); assay: Zone of inhibition against MDR clinical isolate; assay type: cell-based; conditions: for zone of inhibition at 15 µg/mL: Klebsiella pneumoniae, read-out: Diameter of zone inhibition; for Diameter of zone inhibition: MDR K. pneumoniae clinical isolate, 15 μg mL^−1
C. albicans = assay: Agar diffusion method, zone of inhibition; assay type: cell-based, Candida albicans; conditions: for zone of inhibition at 10 µg/mL / zone of inhibition at 15 µg/mL: Candida albicans, 24 h, read-out: Diameter of zone inhibition; for Diameter of zone inhibition: C. albicans, average of triplicate
Procedure, shortened: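 For agar diffusion against C. albicans, each test compound (1 mg) was dissolved in 1 mL DMSO and diluted to 10 mL with sterile water (100 μg mL⁻¹ stock). The solution was placed in the agar, and the inhibition zone diameter was read after 24 h. Values are the average of triplicate readings.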

[4] = test system: MRSA1 (methicillin resistant S. aureus); assay: Minimal inhibitory concentration; assay type: cell-based
Procedure, shortened: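 Broth microdilution against MDR clinical isolates: 80 μl Mueller–Hinton broth plus 20 μl tween 80 received 100 μl test compound, then two-fold serial dilution. Each well was inoculated with 100 μl of 0.5 McFarland suspension ([…]) and incubated covered at 35 ± 2 °C for 24 h. MIC is the lowest concentration inhibiting growth.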

S. aureus (ATCC 25923) = assay: Agar diffusion method, zone of inhibition; assay type: cell-based, Staphylococcus aureus; conditions: for Diameter of zone inhibition: S. aureus (ATCC 25923), 15 μg mL^−1, 24 h, average of triplicate; for zone of inhibition at 10 µg/mL / zone of inhibition at 15 µg/mL: Staphylococcus aureus, ATCC25923, 24 h, read-out: Diameter of zone inhibition
Procedure, shortened: as §1

S. pyogenes (ATCC 19615) = assay: Agar diffusion method, zone of inhibition; assay type: cell-based, Streptococcus pyogenes; conditions: Streptococcus pyogenes, ATCC19615, 24 h, read-out: Diameter of zone inhibition
Gram-negative bacteria = assay: Agar diffusion method; assay type: cell-based, P. phaseolicola (GSPB 2828) and P. fluorescens (S 97); conditions: summary of Table 1
Procedure, shortened: as §1

[5] = MRSA1 clinical isolate, Table 2

Molecule | zone of inhibition at 15 µg/mL [1] [mm] | Activity against Gram-positive bacteria (Gram-positive bacteria) | zone of inhibition at 10 µg/mL [2] [mm] | zone of inhibition at 15 µg/mL [2] [mm] | zone of inhibition at 10 µg/mL (P. fluorescens (S 97)) [mm] | zone of inhibition at 15 µg/mL [3] [mm] | zone of inhibition at 10 µg/mL (C. albicans) [mm] | zone of inhibition at 15 µg/mL (C. albicans) [mm] | zone of inhibition at 15 µg/mL (P. fluorescens (S 97)) [mm] | zone of inhibition at 10 µg/mL (S. aureus (ATCC 25923)) [mm] | zone of inhibition at 15 µg/mL (S. aureus (ATCC 25923)) [mm] | zone of inhibition at 10 µg/mL (S. pyogenes (ATCC 19615)) [mm] | zone of inhibition at 15 µg/mL (S. pyogenes (ATCC 19615)) [mm] | Activity against Gram-negative bacteria (Gram-negative bacteria) | also measured
CCOC(=O)C1=C(C)N2NC(C)(c3ccccc3O)N(C(Cc3c[nH]c4ccccc34)C(=O)O)C2=NC1c1ccc(Cl)cc1 (centres unmarked) [Compound 3d, 2-(5-(4-Chlorophenyl)-6-(ethoxycarbonyl)-2-(2-hydroxyphenyl)-2,7-dimethyl-1,2-dihydro-[1,2,4]triazolo[1,5-a]pyrimidin-3(5H)-yl)-3-(1H-indol-3-yl)propanoic acid] | 6 | active | 11 | 23 | 10 | 6 | 9 | 10 | – | – | – | – | – | – | –
CC(=O)C1=C(C)N2NC(c3ccccc3O)N(C(Cc3c[nH]c4ccccc34)C(=O)O)C2=NC1c1ccc(Cl)cc1 (centres unmarked) [Compound 2c, 2-(6-Acetyl-5-(4-chlorophenyl)-2-(2-hydroxyphenyl)-7-methyl-1,2-dihydro-[1,2,4]triazolo[1,5-a]pyrimidin-3(5H)-yl)-3-(1H-indol-3-yl)propanoic acid] | 26 | active | 11 | 23 | 12 | 8 | 6 | 9 | 22 | – | – | – | – | – | MIC ([4]; MRSA1, Table 4): 25 µg/mL (≈ 43.9 µM); SI (selectivity index, CC50/MIC) ([4]; MRSA1 vs VERO cells): 10; MIC ([4]; Staphylococcus aureus): 25 µg/mL (≈ 43.9 µM)
2-(5-(4-Chlorophenyl)-6-cyano-2-(2-hydroxyphenyl)-7-imino-2-methyl-1,2-dihydro-[1,2,4]triazolo[1,5-a]pyrimidin-3(7H)-yl)-3-(1H-indol-3-yl)propanoic acid [Compound 8d] | – | active | – | – | – | – | – | – | – | – | – | – | – | – | Diameter of zone inhibition (S. aureus (ATCC 25923)): 29 mm; MIC [4, 5]: 50 µg/mL; Diameter of zone inhibition [1]: 25 mm; Diameter of zone inhibition [2]: 24 mm; Diameter of zone inhibition (P. fluorescens (S 97); 10 μg mL^−1, 24 h): 12 mm; Diameter of zone inhibition (P. fluorescens (S 97); 15 μg mL^−1, 24 h): 22 mm; Diameter of zone inhibition [3]: 10 mm; Diameter of zone inhibition (C. albicans; 10 μg mL^−1, 24 h): 6 mm; Diameter of zone inhibition (C. albicans; 15 μg mL^−1, 24 h): 7 mm
2-(5-(4-Chlorophenyl)-6-cyano-2-(2-hydroxyphenyl)-7-imino-1,2-dihydro-[1,2,4]triazolo[1,5-a]pyrimidin-3(7H)-yl)-3-(1H-indol-3-yl)propanoic acid [Compound 8c] | – | active | – | – | – | – | – | – | – | – | – | – | – | – | Diameter of zone inhibition (S. aureus (ATCC 25923)): 30 mm; MIC [4, 5]: 50 µg/mL; Diameter of zone inhibition [1]: 28 mm; Diameter of zone inhibition [2]: 24 mm; Diameter of zone inhibition (P. fluorescens (S 97); 10 μg mL^−1, 24 h): 13 mm; Diameter of zone inhibition (P. fluorescens (S 97); 15 μg mL^−1, 24 h): 23 mm; Diameter of zone inhibition [3]: 12 mm; Diameter of zone inhibition (C. albicans; 10 μg mL^−1, 24 h): 8 mm; Diameter of zone inhibition (C. albicans; 15 μg mL^−1, 24 h): 11 mm
CC(=O)C1=C(C)N2NC(c3ccccc3O)N(C(C)C(=O)O)C2=NC1c1ccc(Cl)cc1 (centres unmarked) [Compound 2a, 2-(6-Acetyl-5-(4-chlorophenyl)-2-(2-hydroxyphenyl)-7-methyl-1,2-dihydro-[1,2,4]triazolo[1,5-a]pyrimidin-3(5H)-yl)propanoic acid] | – | – | – | – | 16 | – | – | – | – | 10 | 16 | 12 | – | – | –
CC(C(=O)O)N1C2=NC(c3ccc(Cl)cc3)C3=C(CC(C)(C)CC3=O)N2NC1(C)c1ccccc1O (centres unmarked) [Compound 7, 2-(5-(4-Chlorophenyl)-2-(2-hydroxyphenyl)-2,8,8-trimethyl-6-oxo-1,2,6,7,8,9-hexahydro-[1,2,4]triazolo[1,5-a]quinazolin-3(5H)-yl)propanoic acid] | 8 | – | 19 | – | – | 20 | 10 | 11 | – | 15 | 23 | 12 | 20 | active | –
CC(C(=O)O)N1C2=NC(c3ccc(Cl)cc3)C3=C(CCCC3=O)N2NC1(C)c1ccccc1O (centres unmarked) [Compound 6, 2-(5-(4-Chlorophenyl)-2-(2-hydroxyphenyl)-2-methyl-6-oxo-1,2,6,7,8,9-hexahydro-[1,2,4]triazolo[1,5-a]quinazolin-3(5H)-yl)propanoic acid] | 10 | – | – | 29 | 19 | 22 | 7 | 8 | – | 15 | 25 | 10 | 24 | active | –
O=C(N[C@H](CO)[C@H](O)c1ccc([N+](=O)[O-])cc1)C(Cl)Cl [Chloramphenicol, reference compound] | – | – | 25 | 25 | 30 | – | – | – | 30 | – | – | – | – | – | –
CC(=O)C1=C(C)N2NC(C)(c3ccccc3O)N(C(C)C(=O)O)C2=NC1c1ccc(Cl)cc1 (centres unmarked) [Compound 2b, 2-(6-Acetyl-5-(4-chlorophenyl)-2-(2-hydroxyphenyl)-2,7-dimethyl-1,2-dihydro-[1,2,4]triazolo[1,5-a]pyrimidin-3(5H)-yl)propanoic acid] | 8 | – | 16 | – | 15 | 25 | 6 | 8 | 29 | 12 | – | 10 | – | active | –
CCOC(=O)C1=C(C)N2NC(C)(c3ccccc3O)N(C(C)C(=O)O)C2=NC1c1ccc(Cl)cc1 (centres unmarked) [Compound 3b, 2-(5-(4-Chlorophenyl)-6-(ethoxycarbonyl)-2-(2-hydroxyphenyl)-2,7-dimethyl-1,2-dihydro-[1,2,4]triazolo[1,5-a]pyrimidin-3(5H)-yl)propanoic acid] | 12 | – | – | – | – | 27 | 10 | 12 | – | 12 | 25 | – | 24 | active | –
Clc1ccccc1C(c1ccccc1)(c1ccccc1)n1ccnc1 [Clotrimazole, reference compound] | – | – | – | – | – | – | 36 | 44 | – | – | – | – | – | – | –
CC(C(=O)O)N1C2=NC(c3ccc(Cl)cc3)c3c([nH]c(=O)[nH]c3=O)N2NC1(C)c1ccccc1O (centres unmarked) [Compound 5, 2-(5-(4-Chlorophenyl)-2-(2-hydroxyphenyl)-2-methyl-6,8-dioxo-1,2,6,7,8,9-hexahydropyrimido[5,4-e][1,2,4]triazolo[1,5-a]pyrimidin-3(5H)-yl)propanoic acid] | 8 | – | – | 30 | 15 | 23 | 7 | 9 | 28 | – | 26 | 11 | 25 | active | –
CC(=O)OCC1=C(C(=O)O)N2C(=O)[C@@H](NC(=O)Cc3cccs3)[C@H]2SC1 [Cephalothin, reference compound] | – | – | – | – | – | – | – | – | – | 28 | 28 | 30 | 30 | – | –
